Wee1 stabilizer – inhibitors of human Wee1 degradation; P30291; HeLa Luc-Wee1K328M stability, luciferase luminescence; 100% = proteasome inhibitor MG132 effect; reporter increase, % at 5 µM; 220,000 tested, 1.2% active; AID 1321;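 active = activation above the mean of all tested compounds plus 3 SD, set per screening run, cut at about 8.8% in these data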;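 note: cells exposed to compound for 20 h before luminescence read; 0% = DMSO alone and 100% = MG132 at 30 µM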
Insulin prom up – MIN6 insulin promoter up-regulation. MIN6 insulin promoter-GFP reporter, high-content imaging; hits give high values. z-score at 5 µM. 190,000 tested, 0.3% active. AID 1625;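 active = z-score above 3 at 5 µM with at least 500 cells counted in the well; inconclusive = wells under 500 cells, flagged as cytotoxic or low count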
Insulin prom inh – TRM-6 insulin promoter activity inhibition | TRM-6 cells, insulin promoter-eGFP reporter, imaging; reporter expression induced with tamoxifen | inhibition, % at 2 µM | 130,000 tested, 0.9% active;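 active = inhibition above the mean plus 3 SD, with well images judged a real hit on visual review, cut at about 60% in these data, passing the limit was not always enough; inconclusive = inhibition over the cutoff but images rejected on review; inactive = inhibition not above the cutoff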
RBBP9 inhibitor – human RBBP9 hydrolase inhibition; O75884; recombinant RBBP9, FP-Rh probe fluorescence polarization; inhibition, % at 7.94 µM; 220,000 tested, 0.2% active; AID 1515;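 active = inhibition above the campaign mean of all tested compounds plus 3 SD, cut at about 14% in these data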;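 note: plate controls were DMSO wells with RBBP9 for no effect and wells lacking RBBP9 protein for full effect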
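Test system: recombinant human RBBP9. Quantity: 2.5 µM RBBP9 dispensing solution, before mixing. Detection: FP readout at 525/598 nm. Reagent: Serine-hydrolase probe FP-Rh, 375 nM pre-mixing. Measure: % inhibition. Control set: DMSO-treated enzyme wells and wells lacking RBBP9. Buffer or medium: Tris-NaCl-Pluronic buffer, pH 8.0. Times: preincubation 30 min plus labeling 45 min at 25 °C.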
MDM2 E3 inh – Mdm2 E3 ligase (human) inhibition. Q00987. cell-based MDM2 ubiquitination luciferase reporter, 2 h; 0 = plate control, 100 = twice control, blank-subtracted. signal enhancement, % at 5 µM. 210,000 tested, 0.11% active;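 active = signal enhancement of 30% or more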;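 note: luminescence tracks abundance of the self-degrading MDM2-luciferase fusion protein; higher signal means inhibition of MDM2 E3 ligase activity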
Target sequence (Q00987 whole entry, looked up, the tested form may be a part): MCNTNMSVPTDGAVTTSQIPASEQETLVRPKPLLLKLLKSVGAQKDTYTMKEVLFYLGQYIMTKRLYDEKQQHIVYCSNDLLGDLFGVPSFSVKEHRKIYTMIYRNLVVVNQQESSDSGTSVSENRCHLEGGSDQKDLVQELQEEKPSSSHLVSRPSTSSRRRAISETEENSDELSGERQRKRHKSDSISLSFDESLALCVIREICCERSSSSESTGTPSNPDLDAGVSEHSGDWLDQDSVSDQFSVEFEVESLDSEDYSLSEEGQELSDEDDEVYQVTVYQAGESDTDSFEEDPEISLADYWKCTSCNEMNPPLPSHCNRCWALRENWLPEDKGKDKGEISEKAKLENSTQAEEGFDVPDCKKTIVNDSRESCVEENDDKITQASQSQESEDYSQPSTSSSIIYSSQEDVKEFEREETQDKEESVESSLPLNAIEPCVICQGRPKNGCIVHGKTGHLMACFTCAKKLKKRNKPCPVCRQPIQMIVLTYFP
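test system = mammalian cells stably expressing self-ubiquitinating, self-degrading MDM2 E3–luciferase fusion | quantity = 2000 cells/well | incubation = cell settling 4 h, compound treatment 2 h, both 37 °C | signal = luminescence with SteadyLite reagent, 15 min at room temperature | evaluation = % enhancement relative to plate controls after blank subtraction | benchmarks = plate controls and plate blanks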
Hsp70 activator – switches on Hsp70 transcription; 200,000 tested, 0.04% active; HeLa Hsp70 promoter luciferase reporter, luminescence; scaled: vehicle 0, proteasome-inhibitor control 100%; activation, % at 10 µM;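 active = activation above the mean across all tested compounds plus 3 SD, cutoff set per campaign, cut at about 5.5% in these data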;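 note: 100% = MG132 at 30 µM as the positive control and 0% = DMSO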
Hsp70 act DR – dose response of Hsp70 transcriptional activators. AID 1252. HeLa hsp70.1pr-luc reporter, luciferase luminescence. 70 tested, 10% active. calls only at 99 µM. shares compounds with Hsp70 activator;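 active = over 50% activation at some tested dose; inactive = under 50% activation at every tested dose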
* marks the source's active call; other numbers are inactive results; i = inactive; ? = inconclusive; . = no result shown; + = active, no number. Shown are actives, neighbours in structure and some others; about 2.2% of the full set was active somewhere.

SMILES	Wee1 stabilizer	Insulin prom up	Insulin prom inh	RBBP9 inhibitor	MDM2 E3 inh	Hsp70 activator	Hsp70 act DR
CN(Cc1ccsc1)C(=O)CCc1nnc(Cc2c[nH]c3ccccc23)o1	3	0.29	27	5	-12	0	.
C=CCC1(Cl)C(=O)C(Cl)=C(N2CCOCC2)C1(OC)OC (stereo not given)	-3	1.5	.	-9	.	.	.
COCC(=O)Nc1cccc(Br)c1	-1	0.56	15	-5	-8	6.3*	i
CN(Cc1ccco1)C(=O)Cn1nc(-c2ccc(Cl)cc2)ccc1=O	1	.	-5	-8	-1	9.3*	i
CC(C)N=c1scc(-c2ccco2)n1/N=C/c1ccc(O)c(O)c1	3	-5.1	-5	-10	-14	0	.
[S-]C(=Nc1ccc(Cl)cc1)N[n+]1ccccc1	7	0.71	46	-3	0	0	.
O=C1NC(=O)C2(COC(c3cccnc3)OC2)S1 (stereo not given)	-2	-0.03	23	-6	3	0	.
NCC[C@H](O)C(=O)N[C@@H]1C[C@H](N)[C@@H](O[C@H]2O[C@H](CN)[C@@H](O)[C@H](O)[C@H]2O)[C@H](O)[C@H]1O[C@H]1O[C@H](CO)[C@@H](O)[C@H](N)[C@H]1O	-2	.	23	-6	.	0	.
COc1cc(OC)nc(-n2ncc(Br)c(Br)c2=O)n1	-1	?	.	-1	11	30*	+
O=C(OCn1ncc(Cl)c(Cl)c1=O)c1ccccc1Cl	2	.	-179	-6	0	7.4*	+
Cc1nc(SCC(=O)Nc2cccnc2Cl)nc(C)c1C	3	0.9	.	-6	0	0	.
Cc1cc(C(=O)N/N=C/c2sccc2C)no1	3	0.7	17	-5	2	0	.
COC(=O)Nc1ccc(S(=O)(=O)NCc2ccccn2)cc1	-2	-0.34	-67	-4	-6	5.8*	i
CC(CC1CC(C)(C)OC1=O)C(=O)Nc1ccc([N+](=O)[O-])cc1 (stereo not given)	1	0.79	.	-2	-13	5.6*	i
N#Cc1ccc(NC(=O)c2nc(-c3ccccc3)n(-c3ccccc3)n2)cc1	-3	-0.02	6	5	-6	6.7*	i
c1ccc(-n2nnc(-c3cccnc3)n2)cc1	4	0.43	.	-7	.	0	.
O=C1/C(=C/c2ccncc2)CCC/C1=C\c1ccncc1	6	?	.	3	12	210*	+
O=C(CN1CCOCC1)Nc1ccc(N2CCN(c3ccccc3)CC2)c(F)c1	1	0.75	.	-1	-11	0	.
O=C(OCn1ncc(Cl)c(Cl)c1=O)c1ccc(F)cc1	3	.	-243	1	-17	13*	i
O=C1NC(=O)C2(COC3(CCCC3)OC2)S1	-3	-0.82	.	7	-1	28*	i
CC1=NOC(=O)/C1=C\c1ccc(-c2ccc(Cl)cc2Cl)o1	4	-0.84	.	-5	-10	5.8*	i
COc1ccccc1C1Nc2cccc3cccc(c23)N1	-1	-0.18	-32	-2	-8	24*	i
COc1cccc(-c2csc3nc[nH]c(=O)c23)c1	-1	1.3	89*	-4	-12	0	.
CCOC(=O)/C(=C\c1cccnc1)C(=O)c1cc(C(C)=O)c(Nc2ccccc2)s1	2	-1.3	-13	-8	-18	17*	i
O=C1CCCN1CCC1CCCCN1Cc1nc(-c2cnccn2)no1 (stereo not given)	-1	-0.04	.	1	-12	0	.
Cc1c(CN2CCC(CO)(CCOc3ccccc3)CC2)[nH]c2c(Cl)cccc12	-3	-2.2	.	-1	5	0	.
O=Cc1cc2ccccc2nc1SCc1ccc(Cl)cc1	1	-0.09	50	-9	-11	0	.
CNc1nc(Oc2ccc(=O)n(C)n2)nc(N2CCOCC2)n1	-1	0.99	-7	6	-15	0	.
CCSc1nnc(NC(=O)C(CC)Oc2ccccc2)s1 (stereo not given)	1	0.85	-56	-7	-10	0	.
COC(=O)c1c(NC(=O)CN2CCC3(O)CCCCC3C2c2ccc(F)cc2)sc(C)c1C (stereo not given)	0	-0.1	-14	-9	-5	0	.

Bioassay records from PubChem BioAssay.
